From ChEMBL document CHEMBL1137349, “Selective angiotensin II AT2 receptor agonists: arylbenzylimidazole structure-activity relationships” (J Med Chem, 2006) come the findings set out here.

Active and inactive are the calls of the source. The rule behind the calls is not given here.

The target of test [1] is Type-1 angiotensin II receptor (Rattus norvegicus) (UniProt P25095). The test is described as follows: Displacement of [125I]Ang2 from AT1 receptor in rat liver membrane.
Test [2] has as its system NG108-15. Nature of the test: Induction of NG108-15 cell death at 1 uM. In kind it is functional, cell-based. In a few lines:
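NG108-15 neuroblastoma × glioma hybrid cells plated at 4 × 10⁴ cells per 35 mm dish and cultured 3 days with test agent across 1 pM to 1 µM. Cells were then examined by phase contrast microscopy and micrographs taken to assess cell death.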

The test system of test [3] is NG108-15. The test is described as follows: Induction of neurite growth in NG108-15 cells at 0.1 uM after 3 days in presence of PD-123319. In kind it is functional, cell-based. In a few lines:
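Here the 0.1 µM agonist was co-incubated with 1 µM of the AT2 antagonist PD 123,319 for 3 days. NG108-15 cells were plated at 4 × 10⁴ per 35 mm dish. The percentage of cells bearing a neurite longer than the cell body was counted from phase-contrast micrographs of 50–100 cells.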

The subject of test [4] is NG108-15. Nature of the test: Induction of neurite growth in NG108-15 cells at 0.1 uM after 3 days. The format is functional, cell-based. In a few lines: (§1)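 NG108-15 cells, which express only AT2, were plated at 4 × 10⁴ cells per 35 mm dish and grown 3 days with or without 0.1 µM agonist, with Ang II as reference. Micrographs were taken under phase contrast. Cells with at least one neurite longer than the cell body were scored positive, as a percentage of 50–100 total cells.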

The test system of test [5] is NG108-15. Nature of the test: Induction of neurite growth in NG108-15 cells relative to control. In kind it is functional, cell-based. A digest of the protocol:
as §1

Take `CCCCS(=O)(=O)NC(=O)c1sc(CC(C)C)cc1-c1ccc(Cn2ccnc2)cc1`: in test [1], the Ki was greater than 10 µM.
Consider `CC(C)Cc1cc(-c2ccc(Cn3ccnc3)cc2)c(S(=O)(=O)NC(=O)OC(C)(C)C)s1`, for which the Ki in test [1] is greater than 10 µM.
Take `CCCCOC(=O)NS(=O)(=O)c1sc(CCC)cc1-c1ccc(Cn2ccnc2)cc1`: the result in the test with NG108-15 [2] and with NG108-15 [4] was Active. Further, the outcome in the test on NG108-15 [3] was inactive.
On to `CCCCOC(=O)NS(=O)(=O)c1ccc(OCCCC)cc1-c1ccc(Cn2ccnc2)cc1`, for which the result with NG108-15 [2] and with NG108-15 [4] was Active. Also, the outcome in the test on NG108-15 [3] was inactive.
`COCCOC(=O)NS(=O)(=O)c1sc(CC(C)C)cc1-c1ccc(Cn2ccnc2)cc1`: the Ki in test [1] is greater than 10 µM.
The same measure, in the same setting: in the case of `CCCCN(C)C(=O)NS(=O)(=O)c1sc(CC(C)C)cc1-c1ccc(Cn2ccnc2)cc1` it was greater than 10 µM.
Regarding `Cc1cc(Cn2cnc3c2C[C@@H](C(=O)O)N(C(=O)C(c2ccccc2)c2ccccc2)C3)ccc1N(C)C`, the result in the test with NG108-15 [5] was inactive.
Regarding `CCCCS(=O)(=O)NS(=O)(=O)c1sc(CC(C)C)cc1-c1ccc(Cn2ccnc2)cc1`, the Ki in test [1] is greater than 10 µM.
Regarding `CCCCOC(=O)NS(=O)(=O)c1ccc(OC(C)C)cc1-c1ccc(Cn2ccnc2)cc1`, the Ki in test [1] is greater than 10 µM.
On the same count and under the same terms, in the case of `CC(C)Cc1cc(-c2ccc(Cn3ccnc3)cc2)c(S(=O)(=O)NC(=O)OC(C)C)s1` it was greater than 10 µM.
On the same count and under the same terms, with `CCCCc1ccc(S(=O)(=O)NC(=O)OCC)c(-c2ccc(Cn3ccnc3)cc2)c1` the figure was greater than 10 µM.
On the same count and under the same terms, with `CCCCOC(=O)NS(=O)(=O)c1sc(CCCC)cc1-c1ccc(Cn2ccnc2)cc1` the figure was greater than 10 µM; with `CCCCOC(=O)NS(=O)(=O)c1ccc(CCCC)cc1-c1ccc(Cn2ccnc2)cc1`, greater than 10 µM.

Usually Ki stands for a measure of affinity in units of concentration, obtained from inhibition or displacement.
